{
  "source": "ChEMBL document CHEMBL1134791",
  "about": "“2- and 3-substituted 1,4-naphthoquinone derivatives as subversive substrates of trypanothione reductase and lipoamide dehydrogenase from Trypanosoma cruzi: synthesis and correlation between redox cycling activities and in vitro cytotoxicity” (J Med Chem, 2001)",
  "key": {"[1]": {"substrate": "CC1=C(CCC(=O)O)C(=O)c2ccccc2C1=O", "assay": "(§1) Vmax is the maximum velocity of the pig heart LipDH (lipoamide dehydrogenase) catalyzed NADH oxidation", "method_in_brief": "(§2)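 Recombinant T. cruzi LipDH (E. coli, purified) or pig heart LipDH, 0.1–2.5 µg/mL. Buffer was 50 mM potassium phosphate, 1 mM EDTA, pH 7.0, with 100 µM NADH and naphthoquinone at 10 µM–1.2 mM; all assays carried equal DMSO. Run at 31 °C, started with enzyme, NADH decrease followed at 340 nm. Km and Vmax from Lineweaver–Burk plots. At least duplicate.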"}, "[2]": {"substrate": "CC1=CC(=O)c2ccccc2C1=O", "assay": "as §1", "method_in_brief": "as §2"}, "[3]": {"substrate": "CC1=C(CCCNC(=O)OC(C)(C)C)C(=O)c2c(O)cccc2C1=O", "assay": "as §1", "method_in_brief": "as §2"}, "[4]": {"substrate": "CC1=CC(=O)c2c(O)cccc2C1=O", "assay": "as §1", "method_in_brief": "as §2"}, "[5]": {"substrate": "CC1=C(CCC(=O)NCCCN2CCN(C)CC2)C(=O)c2ccccc2C1=O", "assay": "as §1", "method_in_brief": "as §2"}, "[6]": {"substrate": "CC1=C(CCC(=O)O)C(=O)c2c(O)cccc2C1=O", "assay": "as §1", "method_in_brief": "as §2"}, "[7]": {"substrate": "CC1=C(CCCNC(=O)OC(C)(C)C)C(=O)c2ccccc2C1=O", "assay": "as §1", "method_in_brief": "as §2"}, "[8]": {"substrate": "CC1=C(CCC(=O)NCCCN2CCN(C)CC2)C(=O)c2c(O)cccc2C1=O", "assay": "as §1", "method_in_brief": "as §2"}, "[9]": {"substrate": "CC1=C(CCC(=O)O)C(=O)c2ccccc2C1=O", "assay": "The Michaelis-Menten constant for NADH oxidation by pig heart LipDH (lipoamide dehydrogenase)"}, "[10]": {"substrate": "CC1=C(CCCNC(=O)OC(C)(C)C)C(=O)c2c(O)cccc2C1=O", "assay": "The Michaelis-Menten constant for NADH oxidation by pig heart LipDH (lipoamide dehydrogenase)"}, "[11]": {"substrate": "CC1=C(CCC(=O)O)C(=O)c2c(O)cccc2C1=O", "assay": "The Michaelis-Menten constant for NADH oxidation by pig heart LipDH (lipoamide dehydrogenase)"}, "[12]": {"substrate": "CC1=C(CCCNC(=O)OC(C)(C)C)C(=O)c2ccccc2C1=O", "assay": "The Michaelis-Menten constant for NADH oxidation by pig heart LipDH (lipoamide dehydrogenase)"}, "[13]": {"substrate": "CC1=C(CCC(=O)NCCCN2CCN(C)CC2)C(=O)c2c(O)cccc2C1=O", "assay": "The Michaelis-Menten constant for NADH oxidation by pig heart LipDH (lipoamide dehydrogenase)"}, "[14]": {"substrate": "CC1=CC(=O)c2ccccc2C1=O", "assay": "(§3) The Michaelis-Menten constant for […] by pig heart LipDH (lipoamide dehydrogenase)", "method_in_brief": "as §2"}, "[15]": {"substrate": "CC1=CC(=O)c2c(O)cccc2C1=O", "assay": "as §3", "method_in_brief": "as §2"}, "[16]": {"substrate": "CC1=C(CCC(=O)NCCCN2CCN(C)CC2)C(=O)c2ccccc2C1=O", "assay": "as §3", "method_in_brief": "as §2"}},
  "data": [
    {"protein": "Dihydrolipoyl dehydrogenase, mitochondrial (Sus scrofa), P09623 (protein) MQSWSRVYCTLAKRGHFNRIAHGLQGVSAVPLRTYADQPIDADVTVIGSGPGGYVAAIKAAQLGFKTVCIEKNETLGGTCLNVGCIPSKALLNNSHYYHMAHGKDFASRGIEMSEVRLNLEKMMEQKSNAVKALTGGIAHLFKQNKVVRVNGYGKITGKNQVTATKADGSTEVINTKNILIATGSEVTPFPGITIDEDTVVSSTGALSLKKVPEKMVVIGAGVIGVELGSVWQRLGADVTAVELLGHVGGIGIDMEVSKNFQRILQKQGFKFKLNTKVIGATKKSDGNIDVSIEAASGGKAEVITCDVLLVCIGRRPFTQNLGLEELGIELDPRGRIPVNTRFQTKIPNIYAIGDVVAGPMLAHKAEDEGIICVEGMAGGAVHIDYNCVPSVIYTHPEVAWVGKSEEQLKEEGIEYKVGKFPFAANSRAKTNADTDGMVKILGQKSTDRVLGAHIIGPGAGEMINEAALALEYGASCEDIARVCHAHPTLSEAFREANLAASFGKAINF", "values": [
      {"measurement": "Vmax", "setting": "[1]", "value": 1.52, "unit": "µM/min/mg"},
      {"measurement": "Vmax", "setting": "[2]", "value": 11.5, "unit": "µM/min/mg"},
      {"measurement": "Vmax", "setting": "[3]", "value": 1.66, "unit": "µM/min/mg"},
      {"measurement": "Vmax", "setting": "[4]", "value": 25.3, "unit": "µM/min/mg"},
      {"measurement": "Vmax", "setting": "[5]", "value": 3.46, "unit": "µM/min/mg"},
      {"measurement": "Vmax", "setting": "[6]", "value": 2.2, "unit": "µM/min/mg"},
      {"measurement": "Vmax", "setting": "[7]", "value": 1.03, "unit": "µM/min/mg"},
      {"measurement": "Vmax", "setting": "[8]", "value": 1.09, "unit": "µM/min/mg"},
      {"measurement": "Km", "setting": "[9]", "value": 40, "unit": "µM"},
      {"measurement": "Km", "setting": "[10]", "value": 40, "unit": "µM"},
      {"measurement": "Km", "setting": "[11]", "value": 75, "unit": "µM"},
      {"measurement": "Km", "setting": "[12]", "value": 25, "unit": "µM"},
      {"measurement": "Km", "setting": "[13]", "value": 15, "unit": "µM"},
      {"measurement": "Km", "setting": "[14]", "value": 72, "unit": "µM"},
      {"measurement": "Km", "setting": "[15]", "value": 74, "unit": "µM"},
      {"measurement": "Km", "setting": "[16]", "value": 110, "unit": "µM"}
    ]}
  ]
}
